The test system of data set [1] is Plasmodium falciparum. Put plainly: Antimalarial activity against Plasmodium falciparum. It counts as functional, organism-based. The gist of the method:
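Dd2 and 3D7 grown in O-positive human erythrocytes, RPMI 1640 with 10% heat-inactivated human serum. Synchronous ring-stage infected cells, 0.25% parasitemia, 2.5% hematocrit; growth read as [3H]hypoxanthine incorporation versus DMSO controls. IC50 taken by linear interpolation of inhibition curves. Chloroquine as internal control; triplicate wells, at least four separate occasions.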

Data set [2] in a line: Selectivity index, ratio of IC50 for neonatal foreskin fibroblasts to IC50 for chloroquine-resistant Plasmodium falciparum Dd2.
Data set [3] concerns Plasmodium falciparum. The data set can be described thus: Antimalarial activity against chloroquine-sensitive Plasmodium falciparum 3D7 infected in O+ human erythrocytes by [3H]hypoxanthine incorporation assay. It counts as functional, organism-based. Conditions: 3D7, 3 h.
The nature of data set [4]: Toxicity in neonatal foreskin fibroblasts. Conditions: Fibroblast. It counts as ADME, cell-based.
A short description of data set [5]: Selectivity index, ratio of IC50 for neonatal foreskin fibroblasts to IC50 for chloroquine-sensitive Plasmodium falciparum 3D7.
Data set [6] deals with Plasmodium falciparum. Put plainly: Antimalarial activity against chloroquine-resistant Plasmodium falciparum Dd2 infected in O+ human erythrocytes by [3H]hypoxanthine incorporation assay. It counts as functional, organism-based. The gist of the method: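 Parasites cultured in O+ human erythrocytes in RPMI 1640 with 10% heat-inactivated human serum. Synchronous ring-stage infected cells were set at 0.25% parasitemia and 2.5% hematocrit, and growth was measured by [3H]hypoxanthine incorporation. IC50 was taken against DMSO controls by linear interpolation of inhibition curves. Chloroquine served as the internal control. Triplicate wells, at least four separate occasions.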

Data set [7] deals with Plasmodium falciparum. The data set can be described thus: Inhibition of HDAC in Plasmodium falciparum Dd2 infected in O+ human erythrocytes assessed as alteration of histone acetylation at 20 to 500 nM after 3.5 hrs by Westen blot. It counts as organism-based. The gist of the method:
(§1)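 Late-trophozoite Dd2-infected erythrocytes (3 x 10^9) treated 3.5 h at 37°C at 20, 100 or 500 nM, DMSO vehicle controls. Saponin lysis, histones acid-extracted in 0.5 M HCl, acetone-precipitated, run on 15% SDS-PAGE (silver stain for loading). Western blot with anti-tetra-acetyl histone H4 antiserum (1:2,000), then HRP anti-rabbit (1:5,000).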

Data set [8] concerns Plasmodium falciparum. The data set can be described thus: Antimalarial activity against Plasmodium falciparum infected in O+ human erythrocytes assessed as reduction in parasites at ring stage at 50 nM after 48 hrs by Giemsa staining based microscopy. It counts as functional, organism-based. The essentials:
(§2)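 Synchronous Dd2-infected erythrocytes at ring (~18 h postinvasion), trophozoite (~26 h) or schizont (~38 h) stage, starting parasitemia 0.2–1.0%, exposed to 50 or 200 nM; DMSO (<0.05%) vehicle controls. Parasitemia counted on Giemsa-stained thin smears over 2–4 days, at least 1,000 erythrocytes by two counters. 48 h means compared by ANOVA; three independent experiments.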

In data set [9] the test system is Plasmodium falciparum. The data set can be described thus: Antimalarial activity against Plasmodium falciparum infected in O+ human erythrocytes assessed as reduction in parasites at trophozoites stage at 200 nM after 48 hrs by Giemsa staining based microscopy. It counts as functional, organism-based. The essentials:
as §2

Data set [10] concerns Plasmodium falciparum. Put plainly: Antimalarial activity against Plasmodium falciparum infected in O+ human erythrocytes assessed as reduction in parasites at trophozoites stage at 50 nM after 48 hrs by Giemsa staining based microscopy. It counts as functional, organism-based. The essentials:
as §2

The subject of data set [11] is Plasmodium falciparum. The data set can be described thus: Antimalarial activity against Plasmodium falciparum infected in O+ human erythrocytes assessed as reduction in parasites at schizonts stage at 50 nM after 48 hrs by Giemsa staining based microscopy. It counts as functional, organism-based. The essentials:
as §2

Data set [12] relates to Plasmodium falciparum. Put plainly: Antimalarial activity against Plasmodium falciparum infected in O+ human erythrocytes assessed as reduction in parasites at schizonts stage at 200 nM after 48 hrs by Giemsa staining based microscopy. It counts as functional, organism-based. The gist of the method: as §2
Data set [13] relates to Plasmodium falciparum. The data set can be described thus: Antimalarial activity against Plasmodium falciparum infected in O+ human erythrocytes assessed as reduction in parasites at ring stage at 200 nM after 48 hrs by Giemsa staining based microscopy. It counts as functional, organism-based. The essentials: as §2
The nature of data set [14]: Selectivity index, ratio of IC50 for human WI38 cells to IC50 for chloroquine-sensitive Plasmodium falciparum 3D7.
Data set [15] is described as follows: Toxicity in breast fibroblasts. It counts as cell-based. The following applies: Fibroblast.
Data set [16] can be described thus: Toxicity in human WI38 cells. It counts as cell-based, WI-38.
Data set [17] is described as follows: Selectivity index, ratio of IC50 for human WI38 cells to IC50 for chloroquine-resistant Plasmodium falciparum Dd2.
Data set [18] is described as follows: Toxicity in african green monkey Vero cells. It counts as cell-based. The following applies: African green monkey (Chlorocebus sabaeus).
The nature of data set [19]: Selectivity index, ratio of IC50 for african green monkey (Cercopithecus aethiops) Vero cells to IC50 for chloroquine-sensitive Plasmodium falciparum D6. It counts as toxicity, cell-based. The following applies: read-out: Ratio IC50.
Data set [20] deals with Plasmodium falciparum. The data set can be described thus: Antimalarial activity against chloroquine-resistant Plasmodium falciparum W2 infected in O+ human erythrocytes by [3H]hypoxanthine incorporation assay. It counts as functional, organism-based.
The subject of data set [21] is Plasmodium falciparum. The data set can be described thus: Antimalarial activity against chloroquine-sensitive Plasmodium falciparum D6 infected in O+ human erythrocytes by [3H]hypoxanthine incorporation assay. It counts as functional, organism-based.
The nature of data set [22]: Selectivity index, ratio of IC50 for african green monkey (Cercopithecus aethiops) Vero cells to IC50 for chloroquine-resistant Plasmodium falciparum W2. It counts as toxicity, cell-based. The following applies: read-out: Ratio IC50.
Data set [23] relates to Plasmodium falciparum. Put plainly: Inhibition of HDAC in Plasmodium falciparum Dd2 infected in O+ human erythrocytes assessed as alteration of histone acetylation at 500 nM after 3.5 hrs by Westen blot. It counts as organism-based. The essentials: as §1

Activity calls are given as the source filed them. No cut-off for these calls is given here. A value given as a limit tells only on which side of the number the result lay.

For `O=C(CCCCCCCC(=O)NO)NO` [AZELAIC BIS HYDROXAMIC ACID], the IC50 (commonly the concentration at which inhibition is half-maximal) in data set [1] was determined as 3200 nM.

Consider `CC(NC(=O)c1ccccc1/N=C/c1c(O)ccc2ccccc12)c1ccccc1` (stereo not given) [SIRTINOL], for which the results for the “Ratio IC50” value in data set [2] and in [5] were 2.7 and 1.9, respectively. For the same compound, the IC50 is 12900 nM in data set [3], over 25000 nM in data set [4] and 9100 nM in data set [6].

In the case of `CN(C)c1ccc(C(=O)N[C@@H](CSCCCC(=O)NO)C(=O)Nc2ccc(-c3ccccc3)cc2)cc1`, the “Ratio IC50” value in data set [2] is listed as 3. In addition, the IC50 stood at 320 nM in data set [4] and 128 nM in [6].

In the case of `O=C(CCCCC[C@H](NC(=O)c1ccc(Br)cc1)C(=O)Nc1ccc(-c2ccccc2)cc1)NO`, the “Ratio IC50” value in data set [2] is listed as 5; in data set [5], 9. Further, the results for the IC50 in data set [3], in data set [4] and in data set [6] were 22 nM, 190 nM and 41 nM, respectively.

For the compound `O=C(CCCCC[C@H](NC(=O)c1cc2ccccc2[nH]1)C(=O)Nc1cccc2cccnc12)NO`, the inhibition result in [7], in data set [8], in [9], in data set [10], in data set [11] and in data set [12] was “Active” in each case. In addition, in [13], the inhibition entry is “Active”. In addition, the “Ratio IC50” value in data set [2] was 10; in data set [5] it was 26. Also, the IC50 turned out to be 13 nM in data set [3], 337 nM in data set [4] and 33 nM in data set [6].

`O=C(/C=C/c1ccccc1)N[C@@H](CCCCCC(=O)NO)C(=O)Nc1cccc2cccnc12`: the inhibition entry in [7], in data set [8], in [9], in data set [10], in data set [11] and in [12] was “Active” in each case. In [13], the inhibition result is “Active”. The “Ratio IC50” value in [2] came to 32; in [5] it was 83. Further, the values for the IC50 in [3], in [4] and in [6] were 15 nM, 1240 nM and 39 nM, respectively.

As to `CN(C)c1ccc(NC(=O)[C@H](CSCCCC(=O)NO)NC(=O)c2ccc(N(C)C)cc2)cc1`, the “Ratio IC50” value in data set [2] came to 12. For the same compound, the IC50 in data set [4] came to 600 nM; in data set [6], 48 nM.

With `CN(C)c1ccc(C(=O)N[C@@H](CSCCCC(=O)NO)C(=O)NCc2ccccc2)cc1`, the “Ratio IC50” value in [2] was 2. Further, the IC50 in [4] was found to be 350 nM; in data set [6] it was 169 nM.

In the case of `CN(C)c1ccc(C(=O)N[C@@H](CSCCCC(=O)NO)C(=O)NC2CCCc3ccccc32)cc1` (stereo not given in full), in data set [2], the “Ratio IC50” value came out at 7. For the same compound, the IC50 in data set [4] amounted to 2200 nM; in [6], 305 nM.

In the case of `CC(C)(C)OC(=O)N[C@@H](CCCCCS)C(=O)NC1CCCC1`, the IC50 amounted to 15200 nM in [3] and 19900 nM in data set [6].

On to `O=C(/C=C/c1ccccc1)N[C@@H](CCCCCC(=O)NO)C(=O)NCc1ccccc1`, for which the “Ratio IC50” value in data set [2] is reported as 39; in data set [5] it was 118. The IC50 in data set [3] came out at 34 nM; in data set [4] it was 4010 nM; in [6], 102 nM.

Consider `O=C(CCCCC[C@H](NC(=O)OCc1ccccc1)C(=O)Nc1ccc(-c2ccccc2)cc1)NO`, for which the “Ratio IC50” value in [2] amounted to 21; in [5] it was 76. Moreover, the IC50 in data set [3] amounted to 29 nM; in data set [4] it was 2200 nM; in [6] it was 105 nM.

For the compound `O=C(CCCSC[C@H](NC(=O)c1ccc(Br)cc1)C(=O)NCc1ccccc1)NO`, in [2], the “Ratio IC50” value is recorded as 13. The IC50 was 830 nM in data set [4] and 125 nM in [6].

Consider `Nc1ccccc1NC(=O)c1ccc(CNC(=O)OCc2cccnc2)cc1` [ENTINOSTAT], for which the IC50 is 8300 nM in [3], 20000 nM in data set [15], over 20000 nM in [16] and 7800 nM in data set [6]. The selectivity ratio was over 2.4 in data set [14] and over 2.6 in [17].

For the compound `O=C(CCCCCCC(=O)NO)NO` [SUBEROHYDROXAMIC ACID], the figures for the IC50 in data set [18], in [20] and in [21] were over 20000 nM, 1780 nM and 940 nM, respectively. Besides, the selectivity ratio in data set [19] and in [22] was over 21 in each case.

Turning to `CC(/C=C/C(=O)NO)=C\[C@@H](C)C(=O)c1ccc(N(C)C)cc1` [TRICHOSTATIN], the “Ratio IC50” value in data set [2] is 25; in data set [5], 18. Moreover, the IC50 in data set [3] was 11 nM; in [4], 200 nM; in data set [6], 8 nM. In addition, the inhibition entry in [23], in data set [9], in data set [12] and in data set [13] was “Active” in each case.

For the compound `O=C(/C=C\c1ccccc1)N[C@@H](CSCCCC(=O)NO)C(=O)NCc1ccccc1`, the “Ratio IC50” value in data set [2] is listed as 2. Besides, the half-inhibitory concentration (IC50) is 800 nM in data set [4] and 339 nM in data set [6].

In the case of `CN(C)c1ccc(C(=O)N[C@@H](CCCCCC(=O)NO)C(=O)Nc2cccc3cccnc23)cc1`, the figures for the “Ratio IC50” value in data set [2] and in data set [5] were 8 and 30, respectively. Besides, the IC50 in [3] amounted to 19 nM; in data set [4], 570 nM; in [6], 71 nM.

As to `O=C(CCCCC[C@H](NC(=O)c1cc2ccccc2[nH]1)C(=O)NCc1ccccc1)NO`, the “Ratio IC50” value stood at 20 in data set [2] and 37 in [5]. The figures for the IC50 in data set [3], in data set [4] and in [6] were 34 nM, 1260 nM and 63 nM, respectively.

With `O=C(CCCCC[C@H](NC(=O)c1ccc(Br)cc1)C(=O)NCc1ccccc1)NO`, the entries for the “Ratio IC50” value in data set [2] and in data set [5] were 17 and 64, respectively. In addition, the IC50 in [3] came out at 91 nM; in data set [4], 5860 nM; in [6], 334 nM.

These data come from ChEMBL document CHEMBL1255291, “Potent antimalarial activity of histone deacetylase inhibitor analogues” (Antimicrob Agents Chemother, 2008).
